Data published in ChEMBL document CHEMBL1687689, “Concise syntheses of the abyssinones and discovery of new inhibitors of prostate cancer and MMP-2 expression” (2010).
Calls of active or inactive are those of the source. No cut-off for these calls is given here.

Assays:
PC-3M [1] = assay: (§1) Cytotoxicity in human PC3M cells assessed as inhibition of cell proliferation upto 50 uM after 3 days by MTT assay; format: functional
Method in brief: (§2)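 Metastatic variant PC3-M human prostate cancer cells in exponential growth exposed 3 days to 0−50 μM of each racemate or enantiomer; viability by MTT, absorbance at 540 nm. CC50 derived from the concentration-response. For the 50 μM readout, absorbance at 72 h compared with untreated cells at the start (t = 0 h).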

[2] = Cytotoxicity in human PC3M cells assessed as inhibition of cell proliferation after 3 days by MTT assay; format: functional; conditions: PC-3M, 72 h; method in brief: as §2
PC-3M [3] = assay: Inhibition of MMP-2 mRNA expression in human PC3M cells at 3 uM after 3 days by qRT-PCR analysis relative to untreated control; format: functional; conditions: 72 h
[4] = as §1; format: functional, PC-3M; method in brief: as §2

SMILES	inhibition (PC-3M [1])	CC50 [2]	inhibition at 3 µM (PC-3M [3])	fold change (FC) [4]
CC(C)=CCc1cc(C2CC(=O)c3ccc(O)cc3O2)ccc1O (racemic)	Active			
CC1(C)C=Cc2cc([C@@H]3CC(=O)c4ccc(O)cc4O3)ccc2O1	Active			
CC(C)=CCc1cc(C2CC(=O)c3ccc(O)cc3O2)cc2c1OC(C)(C)C=C2 (racemic)	Active	57 µM		
CC1(C)C=Cc2cc([C@H]3CC(=O)c4ccc(O)cc4O3)ccc2O1	Active			
CC1(C)C=Cc2cc(C3CC(=O)c4ccc(O)cc4O3)ccc2O1 (racemic)	Active			
CC(C)=CCc1cc([C@H]2CC(=O)c3ccc(O)cc3O2)cc2c1OC(C)(C)C=C2	Active	42 µM	65%	
CC(C)=CCc1cc([C@H]2CC(=O)c3ccc(O)cc3O2)ccc1O	Active			
CC(C)=CCc1cc([C@@H]2CC(=O)c3ccc(O)cc3O2)ccc1O	Active			
COc1c(CC=C(C)C)cc(C2CC(=O)c3ccc(O)cc3O2)cc1CC=C(C)C (racemic)	Active	33 µM		
COc1c(CC=C(C)C)cc([C@@H]2CC(=O)c3ccc(O)cc3O2)cc1CC=C(C)C	Active	12 µM		2
COc1c(CC=C(C)C)cc([C@H]2CC(=O)c3ccc(O)cc3O2)cc1CC=C(C)C	Active	46 µM		
